Reference: ChEMBL document CHEMBL3526002, “Tissue distribution and identification of radioactivity components at elimination phase after oral administration of [¹⁴C]CS-1036, an α-amylase inhibitor, to rats” (Drug Metab Dispos, 2013)

Experiments:
Parameters in all cases: dose 5 mg/kg, dosed compound name [14C]CS-1036, route oral
Details in all cases: in vivo
Cerebrum [1] = test: Drug uptake in albino F344/DuCrlCrlj rat cerebrum assessed as ng equivalent of CS-1036 at 5 mg/kg, po after 168 hrs by liquid scintillation counting; type: ADME, organism-based
In short: (§1)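 Single oral [14C]CS-1036 at 5 mg/kg was given to male rats (159–167 g; n = 3). Cerebrum was collected after aortic bleeding at 1, 4, 8, 24, 72, 168 or 336 h, weighed, and homogenized in 2 volumes of saline. A 0.5 ml aliquot was solubilized in Soluene-350 and counted by LSC with external-standard correction. Results are in ng equivalent/g tissue from specific activity and sample weight.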

Small intestine [2] = test: Drug uptake in albino F344/DuCrlCrlj rat small intestine assessed as ng equivalent of CS-1036 at 5 mg/kg, po after 336 hrs by liquid scintillation counting; type: ADME, organism-based
Thymus [3] = test: Drug uptake in albino F344/DuCrlCrlj rat thymus assessed as ng equivalent of CS-1036 at 5 mg/kg, po after 1 hr by liquid scintillation counting; type: ADME, organism-based
[4] = Drug uptake in albino F344/DuCrlCrlj rat mandibular gland at 5 mg/kg, po after 4 hrs by liquid scintillation counting; type: ADME, organism-based
[5] = Drug uptake in albino F344/DuCrlCrlj rat trachea assessed as ng equivalent of CS-1036 at 5 mg/kg, po after 4 hrs by liquid scintillation counting; type: ADME, organism-based
Zone of skin = test: Drug uptake in albino F344/DuCrlCrlj rat skin assessed as ng equivalent of CS-1036 at 5 mg/kg, po after 72 hrs by liquid scintillation counting; type: ADME, organism-based
[6] = Drug uptake in albino F344/DuCrlCrlj rat epididymis assessed as ng equivalent of CS-1036 at 5 mg/kg, po after 168 hrs by liquid scintillation counting; type: ADME, organism-based
Liver [7] = test: Drug uptake in albino F344/DuCrlCrlj rat liver assessed as ng equivalent of CS-1036 at 5 mg/kg, po after 168 hrs by liquid scintillation counting; type: ADME, organism-based
[8] = Drug uptake in albino F344/DuCrlCrlj rat bone marrow at 5 mg/kg, po after 72 hrs by liquid scintillation counting; type: ADME, organism-based
[9] = Drug uptake in albino F344/DuCrlCrlj rat thyroid gland assessed as ng equivalent of CS-1036 at 5 mg/kg, po after 4 hrs by liquid scintillation counting; type: ADME, organism-based
Plasma = test: Drug uptake in albino F344/DuCrlCrlj rat plasma at 5 mg/kg, po after 24 hrs by liquid scintillation counting; type: ADME, organism-based
[10] = Drug uptake in albino F344/DuCrlCrlj rat eyeball at 5 mg/kg, po after 72 hrs by liquid scintillation counting; type: ADME, organism-based
Large intestine [11] = test: Drug uptake in albino F344/DuCrlCrlj rat large intestine at 5 mg/kg, po after 168 hrs by liquid scintillation counting; type: ADME, organism-based
[12] = Drug uptake in albino F344/DuCrlCrlj rat mandibular gland assessed as ng equivalent of CS-1036 at 5 mg/kg, po after 24 hrs by liquid scintillation counting; type: ADME, organism-based
[13] = Drug uptake in albino F344/DuCrlCrlj rat eyeball assessed as ng equivalent of CS-1036 at 5 mg/kg, po after 4 hrs by liquid scintillation counting; type: ADME, organism-based
Thymus [14] = test: Drug uptake in albino F344/DuCrlCrlj rat thymus at 5 mg/kg, po after 72 hrs by liquid scintillation counting; type: ADME, organism-based
Adrenal gland [15] = test: Drug uptake in albino F344/DuCrlCrlj rat adrenal gland at 5 mg/kg, po after 24 hrs by liquid scintillation counting; type: ADME, organism-based
Pancreas [16] = test: Drug uptake in albino F344/DuCrlCrlj rat pancreas assessed as ng equivalent of CS-1036 at 5 mg/kg, po after 1 hr by liquid scintillation counting; type: ADME, organism-based
Large intestine [17] = test: Drug uptake in albino F344/DuCrlCrlj rat large intestine at 5 mg/kg, po after 8 hrs by liquid scintillation counting; type: ADME, organism-based
Adrenal gland [18] = test: Drug uptake in albino F344/DuCrlCrlj rat adrenal gland at 5 mg/kg, po after 8 hrs by liquid scintillation counting; type: ADME, organism-based
Cerebellum = test: Drug uptake in albino F344/DuCrlCrlj rat cerebellum assessed as ng equivalent of CS-1036 at 5 mg/kg, po after 336 hrs by liquid scintillation counting; type: ADME, organism-based
Lung [19] = test: Drug uptake in albino F344/DuCrlCrlj rat lung assessed as ng equivalent of CS-1036 at 5 mg/kg, po after 24 hrs by liquid scintillation counting; type: ADME, organism-based
Small intestine [20] = test: Drug uptake in albino F344/DuCrlCrlj rat small intestine at 5 mg/kg, po after 4 hrs by liquid scintillation counting; type: ADME, organism-based
Small intestine [21] = test: Drug uptake in albino F344/DuCrlCrlj rat small intestine assessed as ng equivalent of CS-1036 at 5 mg/kg, po after 72 hrs by liquid scintillation counting; type: ADME, organism-based
[22] = Drug uptake in albino F344/DuCrlCrlj rat fat assessed as ng equivalent of CS-1036 at 5 mg/kg, po after 8 hrs by liquid scintillation counting; type: ADME, organism-based, Adipose tissue
In short: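 Male F344/DuCrlCrlj rats (bought at 7 weeks, acclimatized 5–6 days; 159–167 g; n = 3 per time point) received a single oral dose of [14C]CS-1036 at 5 mg/kg. White adipose tissue was collected after abdominal aortic bleeding at 1, 4, 8, 24, 72, 168 or 336 h. Samples were counted by LSC with external-standard efficiency correction. Results were converted to ng equivalents per g from specific activity and sample weight.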

Cerebrum [23] = test: Drug uptake in albino F344/DuCrlCrlj rat cerebrum at 5 mg/kg, po after 168 hrs by liquid scintillation counting; type: ADME, organism-based; in short: as §1
Cerebrum [24] = test: Drug uptake in albino F344/DuCrlCrlj rat cerebrum assessed as ng equivalent of CS-1036 at 5 mg/kg, po after 24 hrs by liquid scintillation counting; type: ADME, organism-based; in short: as §1
Spleen = test: Drug uptake in albino F344/DuCrlCrlj rat spleen assessed as ng equivalent of CS-1036 at 5 mg/kg, po after 336 hrs by liquid scintillation counting; type: ADME, organism-based
Pancreas [25] = test: Drug uptake in albino F344/DuCrlCrlj rat pancreas at 5 mg/kg, po after 336 hrs by liquid scintillation counting; type: ADME, organism-based
Lung [26] = test: Drug uptake in albino F344/DuCrlCrlj rat lung assessed as ng equivalent of CS-1036 at 5 mg/kg, po after 8 hrs by liquid scintillation counting; type: ADME, organism-based
Pancreas [27] = test: Drug uptake in albino F344/DuCrlCrlj rat pancreas assessed as ng equivalent of CS-1036 at 5 mg/kg, po after 168 hrs by liquid scintillation counting; type: ADME, organism-based
Aorta = test: Drug uptake in albino F344/DuCrlCrlj rat aorta assessed as ng equivalent of CS-1036 at 5 mg/kg, po after 72 hrs by liquid scintillation counting; type: ADME, organism-based
[28] = Drug uptake in albino F344/DuCrlCrlj rat urinary bladder assessed as ng equivalent of CS-1036 at 5 mg/kg, po after 24 hrs by liquid scintillation counting; type: ADME, organism-based
Liver [29] = test: Drug uptake in albino F344/DuCrlCrlj rat liver assessed as ng equivalent of CS-1036 at 5 mg/kg, po after 1 hr by liquid scintillation counting; type: ADME, organism-based

C[C@H]1O[C@@H](O[C@H]2[C@H](O)[C@@H](O)[C@@H](O[14C@H]3[14C@H](O)[14CH2]N[14C@@H]3[14CH2]O)O[C@@H]2CO)[C@H](O)[C@@H](O)[C@@H]1O
Radiolabel recovery (Cerebrum [1]): 3.11 ngequiv/g
Radiolabel recovery (Small intestine [2]): 1.92 ngequiv/g
Radiolabel recovery (Thymus [3]): 2.1 ngequiv/g
Radiolabel recovery [4]: 51.1 ngequiv/g
Radiolabel recovery [5]: 10.4 ngequiv/g
Radiolabel recovery (Zone of skin): 48.7 ngequiv/g
Radiolabel recovery [6]: 8.2 ngequiv/g
Radiolabel recovery (Liver [7]): 9.1 ngequiv/g
Radiolabel recovery [8]: 98.9 ngequiv/g
Radiolabel recovery [9]: 21.4 ngequiv/g
Radiolabel recovery (Plasma): 46.3 ngequiv/ml
Radiolabel recovery [10]: 7.83 ngequiv/g
Radiolabel recovery (Large intestine [11]): 26.4 ngequiv/g
Radiolabel recovery [12]: 9 ngequiv/g
Radiolabel recovery [13]: 4.8 ngequiv/g
Radiolabel recovery (Thymus [14]): 48.3 ngequiv/g
Radiolabel recovery (Adrenal gland [15]): 81.8 ngequiv/g
Radiolabel recovery (Pancreas [16]): 11 ngequiv/g
Radiolabel recovery (Large intestine [17]): 7770 ngequiv/g
Radiolabel recovery (Adrenal gland [18]): 66.1 ngequiv/g
Radiolabel recovery (Cerebellum): 3.05 ngequiv/g
Radiolabel recovery (Lung [19]): 12.8 ngequiv/g
Radiolabel recovery (Small intestine [20]): 965 ngequiv/g
Radiolabel recovery (Small intestine [21]): 16.2 ngequiv/g
Radiolabel recovery [22]: 4.6 ngequiv/g
Radiolabel recovery (Cerebrum [23]): 6.2 ngequiv/g
Radiolabel recovery (Cerebrum [24]): 1.5 ngequiv/g
Radiolabel recovery (Spleen): 2.83 ngequiv/g
Radiolabel recovery (Pancreas [25]): 25.4 ngequiv/g
Radiolabel recovery (Lung [26]): 72.1 ngequiv/g
Radiolabel recovery (Pancreas [27]): 5.8 ngequiv/g
Radiolabel recovery (Aorta): 16.1 ngequiv/g
Radiolabel recovery [28]: 8.6 ngequiv/g
Radiolabel recovery (Liver [29]): 60 ngequiv/g
